From PMC4394037 (Journal of molecular biology, 2014)

These sequences were tested against Bcl-xL (Homo sapiens, UniProt Q07817). Details: global SORTCERY ranks re-indexed from 1 to 19 for the 19 chosen sequences.
Format: binding
In short: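 Incubated with Myc-tagged Bcl-xL in 50 mM Tris, 100 mM NaCl, pH 8.0, 1 mg/ml BSA for 2 h at room temperature. Stained with anti-HA/anti-Myc, then APC/PE secondaries, at 4 °C. Sorted into 12 gates and deep-sequenced (Phred >0.95). Global ranking optimised by Monte Carlo, with bootstrap uncertainty.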

Bcl-xL, sequence (Q07817 whole entry): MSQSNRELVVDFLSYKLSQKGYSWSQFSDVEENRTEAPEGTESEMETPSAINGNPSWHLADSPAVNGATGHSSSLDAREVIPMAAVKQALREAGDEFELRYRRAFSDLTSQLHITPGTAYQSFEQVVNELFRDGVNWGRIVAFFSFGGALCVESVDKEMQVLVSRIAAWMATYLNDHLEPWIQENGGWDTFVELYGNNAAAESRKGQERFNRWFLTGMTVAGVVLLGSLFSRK

Sequence	reindexed ranking
AAQELRRYGDEY	8
AGAQLHRFADDY	12
IGAQLRRMADDV	7
VAQELRRYGDEY	4
VGAQFHRFANDF	17
YGAQLDRYAQDF	10

More lines, now with the values ahead:

reindexed ranking	Sequence
14	FGAQLGRVASDF
6	FGAQLNRIAEDF
5	IGAQFGRFADDF
9	VAQELRRIGDEV
1	VGAQLRRIADDV
16	YAQEIGRNGDEF
13	YAQELQRYGDET
